Tests used:
Format in all cases: organism-based
Conditions in all cases: in vivo, 168 h, time 1 weeks
[1] = Toxicity in C57BL/6 mouse supplemented with normal chow diet assessed as effect on body weight at 20 mg/kg/day, ip administered for 1 week
Procedure, shortened: (§1)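 Male C57BL/6 mice, 8 weeks old, on normal chow, 12 h light/dark, barrier housing. Dosed intraperitoneally 20 mg·kg−1·day−1 for 7 days alongside vehicle-injected controls. Body weight followed over treatment; food intake, VO2, VCO2, respiratory exchange ratio, and plasma total cholesterol and triglyceride recorded. Mean ± SEM, n = 5–9; t test, P < 0.05.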

[2] = Toxicity in C57BL/6 mouse supplemented with normal chow diet assessed as effect on food intake at 20 mg/kg/day, ip administered for 1 week; procedure, shortened: as §1
[3] = Toxicity in C57BL/6 mouse supplemented with normal chow diet assessed as effect on oxygen consumption at 20 mg/kg/day, ip administered for 1 week; procedure, shortened: as §1
[4] = Toxicity in C57BL/6 mouse supplemented with normal chow diet assessed as effect on carbon dioxide production at 20 mg/kg/day, ip administered for 1 week; procedure, shortened: as §1
[5] = Toxicity in C57BL/6 mouse supplemented with normal chow diet assessed as effect on respiratory exchange ratios at 20 mg/kg/day, ip administered for 1 week; procedure, shortened: as §1
[6] = Toxicity in C57BL/6 mouse supplemented with normal chow diet assessed as effect on plasma total cholesterol content at 20 mg/kg/day, ip administered for 1 week; procedure, shortened: as §1
[7] = Toxicity in C57BL/6 mouse supplemented with normal chow diet assessed as effect on triglyceride levels at 20 mg/kg/day, ip administered for 1 week; procedure, shortened: as §1

Measured: Activity

CNC(=O)Nc1ccc2c(c1)CC[C@@]21OC(=O)N(CC(=O)N(Cc2ccc(F)cc2)[C@@H](C)C(F)(F)F)C1=O
Non-Toxic: [1] | [2] | [3] | [4] | [5] | [6] | [7]
